In data set [1] the test system is Rattus norvegicus. The data set can be described thus: Inhibition of VEGF-induced vascular permeability in intradermally dosed Sprague-Dawley rat assessed as reduction in extravasation of Evans blue dye by Miles assay. It is filed as functional, organism-based. The essentials:
(§1)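 Male Sprague–Dawley rats (250–300 g) were anesthetized and shaved, then re-anesthetized 2–3 days later and given 150 μL 1% Evans blue i.v. After 15 min, 15 μL was injected intradermally: VEGF (100 ng/mL), compound (1, 5 or 10 μg/mL) in PBS, or PBS alone. Skin was dissected after 1 h, dye eluted with formamide at 56 °C, and OD read at 620 nm. n = 3 at 10 μg/mL.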

Data set [2] deals with Rattus norvegicus. Nature of the data set: Inhibition of VEGF-induced vascular permeability in intradermally dosed Sprague-Dawley rat assessed as reduction in extravasation of Evans blue dye at 10 ug/ml by Miles assay. It is filed as functional. The essentials:
as §1

The test system of data set [3] is HUVEC. Nature of the data set: Inhibition of VEGF-induced angiogenesis in HUVECs assessed as reduction in capillary-like tube formation on matrigel at 12.5 uM incubated for 6 hrs by fluorescence microscopy. It is filed as functional. Particulars: Homo sapiens. The essentials:
(§2)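 HUVECs were cultured to the supplier's standard protocol. 5 × 10^4 cells were plated on basement membrane extract in medium with VEGF (10 ng/mL), with or without compound, and incubated 6 h. Cells were stained with 2 μM Calcein AM in PBS for 30 min. Tubes were imaged by fluorescence microscopy and quantified by image analysis against untreated cultures. Means ± SD, n = 3.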

Data set [4] deals with HUVEC. The data set can be described thus: Inhibition of VEGF-induced angiogenesis in HUVECs assessed as reduction in capillary-like tube formation on matrigel at 25 uM incubated for 6 hrs by fluorescence microscopy. It is filed as functional. Particulars: Homo sapiens. Summed up:
as §2

In data set [5] the test system is HUVEC. Nature of the data set: Toxicity in HUVECs at 12.5 uM. Particulars: human. It counts as cell-based.
Data set [6] deals with HUVEC. Nature of the data set: Toxicity in HUVECs at 25 uM. It is filed as cell-based. The conditions noted are these: human.

Active and inactive are the calls of the source. No cut-off for these calls is given here.

By inhibition is commonly meant the percentage by which the read-out fell short of the control. Regarding `C=C(CC[C@@H](C)[C@H]1[C@@H](O)C[C@@]2(C)[C@@H]3C[C@@H](O)[C@H]4C(C)(C)[C@@H](O[C@@H]5OC[C@@H](O)[C@H](O)[C@H]5O)CC[C@@]45C[C@@]35CC[C@]12C)C(C)C` (relative stereo), the inhibition entry in data set [1] was “Dose-dependent effect”.
`C=C(CC[C@@H](C)[C@H]1[C@@H](O)C[C@@]2(C)[C@@H]3C[C@@H](O)[C@H]4C(C)(C)[C@@H](O)CC[C@@]45C[C@@]35CC[C@]12C)C(C)C` (relative stereo): in data set [1], the inhibition entry was “inactive”.
Regarding `C=C(CC[C@@H](C)[C@H]1[C@@H](O)C[C@@]2(C)[C@@H]3[C@@H](O)C[C@H]4C(C)(C)[C@@H](O[C@@H]5OC[C@@H](O)[C@H](O)[C@H]5O)CC[C@@]45C[C@@]35CC[C@]12C)C(C)C`, the inhibition result in data set [1] was “Dose-dependent effect”.
On to `C=C(CC[C@@H](C)[C@H]1CC[C@@]2(C)[C@@H]3[C@@H](O)[C@@H](O)[C@H]4C(C)(C)[C@@H](O)CC[C@@]45C[C@@]35CC[C@]12C)C(C)C`, for which the inhibition entry in data set [1] was “inactive”.
For `C=C(CC[C@@H](C)[C@H]1CC[C@@]2(C)[C@@H]3[C@@H](O)[C@@H](O)[C@H]4C(C)(C)[C@@H](O[C@@H]5OC[C@@H](O)[C@H](O)[C@H]5O)CC[C@@]45C[C@@]35CC[C@]12C)C(C)C` (relative stereo), in data set [1], the inhibition result was “inactive”.
For `C=C(CC[C@@H](C)[C@H]1[C@@H](O)C[C@@]2(C)[C@@H]3[C@@H](O)[C@@H](O)[C@H]4C(C)(C)[C@@H](O[C@@H]5OC[C@@H](O)[C@H](O)[C@H]5O)CC[C@@]45C[C@@]35CC[C@]12C)C(C)C`, the inhibition result in data set [1] is “Dose-dependent effect”. Besides, the “inhibition (INH)” value in data set [2] is given as 64%. For the same compound, the inhibition at 12.5 µM in data set [3] was determined as 28.5%. The inhibition at 25 µM in data set [4] worked out at 59.5%. Besides, the Activity entry in data set [5] and in data set [6] was “Non-toxic” each time.
